Assay outcomes as filed in PubChem.
E-sel inducer = E-selectin induction in HUVECs, primary screen, imaging, HUVEC, immunofluorescence imaging, single point; AID 686992, 2013; normalized: neutral wells 0, TNF-alpha wells 100; P16581; hit rate 0.37% among 260,000; activation, % at 7.58 µM;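 active = mean E-selectin-positive cell signal at least 10% of the positive control, reached in at least 60% of replicates, without over 20% cell loss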
Target sequence (P16581 whole entry, looked up): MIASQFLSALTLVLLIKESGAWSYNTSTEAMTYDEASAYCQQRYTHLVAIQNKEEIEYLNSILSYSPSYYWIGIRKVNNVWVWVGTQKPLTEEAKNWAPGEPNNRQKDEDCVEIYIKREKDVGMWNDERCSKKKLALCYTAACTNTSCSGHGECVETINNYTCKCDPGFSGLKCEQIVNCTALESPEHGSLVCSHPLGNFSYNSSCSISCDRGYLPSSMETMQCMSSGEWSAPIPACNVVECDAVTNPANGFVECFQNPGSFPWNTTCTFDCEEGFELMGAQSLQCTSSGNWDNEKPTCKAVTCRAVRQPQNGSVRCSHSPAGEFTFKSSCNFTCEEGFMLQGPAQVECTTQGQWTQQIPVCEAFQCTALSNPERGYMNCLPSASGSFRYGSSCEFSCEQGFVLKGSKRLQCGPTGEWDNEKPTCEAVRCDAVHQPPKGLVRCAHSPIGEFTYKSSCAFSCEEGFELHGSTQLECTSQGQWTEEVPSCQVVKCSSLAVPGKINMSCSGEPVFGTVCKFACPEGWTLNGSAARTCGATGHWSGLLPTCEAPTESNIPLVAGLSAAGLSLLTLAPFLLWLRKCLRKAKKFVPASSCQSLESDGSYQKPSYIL
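Read-out basis: % PE-positive cells; Test system: HUVEC primary endothelial cells; Technique: immunofluorescence imaging; Dosing: single-point compound dose.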
SIRT5 block = SIRT5 desuccinylase inhibitors, primary screen, biochemical, fluorescence imaging, single point, set 5 | NAD-dependent protein deacylase sirtuin-5, mitochondrial (Homo sapiens), Q9NXA8 | Purified SirT5, succinyl-peptide AMC, trypsin-coupled fluorescence | inhibition, % at 15 µM | hit rate 1.1% among 330,000; in the data active = inhibition above about 15%
DENV2 CPE rescue = inhibitors of DENV2 cytopathic effect, primary screen, cell-based, plate reader, single concentration; DENV2-infected cells, cytopathic effect rescue; CPE inhibition, % at 9.99 µM; hit rate 1.7% among 350,000; in the data active = CPE inhibition above about 20%, passing the limit was not always enough; tested in BHK-21 cells
Numbers stand for hits; - = inactive; ? = inconclusive; . = no result shown; ! = a repeat was not active. Only some compounds are listed: those with a hit (about 2.8% of all), similar ones and a draw of the others.

SMILES	E-sel inducer	SIRT5 block	DENV2 CPE rescue
O=C(Nc1ccccc1)C1=C[C@H](C2CC2)C[C@H](OCCCCO)O1	-	-	24!
O=C(Nc1ccc(S(=O)(=O)NC2=NCCCCC2)cc1)c1ccc([N+](=O)[O-])s1	-	-	-
N#C[C@@H]1[C@H](c2ccc(-c3ccccc3F)cc2)[C@H](CO)N1C(=O)Cc1ccccc1	-	-	-
O=C(Cc1cccnc1)N1CC2(C1)[C@H](c1ccccc1)[C@@H](CO)N2C(=O)C1CC1	-	-	21
COc1ccccc1NC(=O)N[C@H]1CC[C@@H](CCNS(=O)(=O)c2ccc(Cl)cc2)O[C@H]1CO	-	-	20
C[C@H]1CN([C@@H](C)CO)C(=O)Cc2cc(NC(=O)c3ccncc3)ccc2O[C@H]1CN(C)S(C)(=O)=O	-	.	-
Cc1ccc(C)c(OCC(=O)NCC(C)(C)N2CCOCC2)c1	.	-	-
COc1ccccc1CNC(=O)C[C@H]1C[C@@H]2c3cc(NS(=O)(=O)c4ccc(F)cc4)ccc3O[C@@H]2[C@H](CO)O1	-	-	-
COc1ccc2c3c([nH]c2c1)[C@@H](CO)N(C(=O)C1CC1)CC31CN(C(=O)NC(C)C)C1	-	-	-
N#Cc1c(SCC(=O)Nc2nccs2)sc2c(O)cc(=O)[nH]c12	-	26	-
Cc1noc(C)c1NC(=O)N(C)C[C@@H]1Oc2c(NC(=O)Nc3ccc(C(F)(F)F)cc3)cccc2C(=O)N([C@@H](C)CO)C[C@@H]1C	.	-	31.5
COc1cccc(S(=O)(=O)N[C@@H]2CC[C@H](CC(=O)NC3Cc4ccccc4C3)O[C@H]2CO)c1	-	-	-
CC(C)C(=O)Nc1ccc2c(c1)C(=O)N(C)[C@@H]1CC[C@H](CC(=O)NC3CCCC3)O[C@@H]1CO2	-	.	.
COc1ccc(NC(=O)Nc2ccc3c(c2)OC[C@@H](C)NC[C@H](C)[C@H](OC)CN(C)C3=O)cc1	-	-	22
C[C@H]1CN([C@@H](C)CO)S(=O)(=O)c2ccc(C#CC3CCCCC3)cc2O[C@@H]1CN(C)Cc1cccnc1	.	18	-
CC1=NC(C)(C)Cc2cc(C)c(C)cc21	-	-	-
COc1ccccc1NC(=O)COC(=O)c1[nH]c(=O)[nH]c(=O)c1N	.	17.2	-
CC(=O)N1[C@H](CO)[C@H](c2ccccc2)C12CN(C(=O)c1ccccc1)C2	-	-	-
CO[C@@H]1CN(C)C(=O)c2ccc(NS(=O)(=O)C3CCCCC3)cc2OC[C@H](C)NC[C@H]1C	-	-	-
O=C(C[C@@H]1C[C@H]2c3cc(NC(=O)C4CCOCC4)ccc3O[C@H]2[C@H](CO)O1)NCCc1ccccc1	-	-	-
O=C(Nc1ccccc1C(=O)NCc1cccnc1)c1ccccc1Cl	-	-	64
C[C@@H]1CN([C@H](C)CO)C(=O)c2cc(NC(=O)c3ccncc3)ccc2O[C@@H](C)CCCCO[C@H]1CN(C)C	-	-	84.6
CC(C)(C)n1nnnc1C(c1cc2ccccc2o1)N1CCCC1 (stereo not drawn)	-	-	-
O=C(C[C@H]1CC[C@H]2[C@@H](COC[C@H](O)CN2C(=O)Nc2ccc(Cl)c(Cl)c2)O1)NCc1ccc(F)cc1	-	-	-
O=C(Nc1cccc(F)c1)NC1(C(=O)N2CCC(O)CC2)CCCCC1	-	-	-
SMILES	E-sel inducer	SIRT5 block	DENV2 CPE rescue
Cc1ccc(NC(=O)c2cc3ccccc3cc2O)cc1	.	-	-
C[C@@H]1CCCCO[C@H](CN(C)S(=O)(=O)c2cccs2)[C@@H](C)CN([C@@H](C)CO)C(=O)c2cc(NC(=O)Nc3ccc(F)cc3)ccc2O1	-	-	-
CCCNC(=O)N1CC2(CCN(Cc3cccc(OC)c3)CC2)c2c(n(C)c3cc(OC)ccc23)[C@@H]1CO	-	-	-
COc1ccc2c3c(n(C)c2c1)[C@H](CO)N(C(=O)C1CCC1)CC31CN(C)C1	-	.	-
CC(C)(C)n1nnnc1C(c1cc2ccccc2o1)N1CCOCC1 (stereo not drawn)	-	-	107
CCN(C[C@H]1N[C@@](CC)(C(=O)OC)[C@H]2C(=O)N(C)C(=O)[C@@H]12)S(=O)(=O)c1ccc(C(C)(C)C)cc1	.	-	-
Cc1ccc(N/C=C(\[N+](=O)[O-])S(=O)(=O)c2ccccc2)cc1	.	-	-
COc1ccc(NC(=O)C2CCC(CNS(=O)(=O)c3cccs3)CC2)cc1 (stereo not drawn)	.	.	-
CO[C@@H]1CN(C)C(=O)c2ccc(NC(=O)c3cccc(F)c3)cc2OC[C@H](C)NC[C@H]1C	-	-	-
C[C@H]1CN([C@@H](C)CO)C(=O)c2cc(NC(=O)C3CC3)ccc2O[C@H]1CN(C)Cc1ccc(C(F)(F)F)cc1	-	-	26.6
O=C(/C=C/c1ccccn1)c1cc(Cl)cc(Cl)c1O	-	-	-
COC(=O)N1C(=O)[C@@](c2ccc(OC)cc2)(C(C)C)N1C(=O)OC	.	-	.
CCCNC(=O)N1CC2(C1)[C@@H](c1ccccc1)[C@H](CO)N2C(=O)C1CC1	-	-	-
CCN1[C@@H]2c3ccc(C4=CCCC4)c(=O)n3C[C@H]1[C@H](CO)[C@H]2C(=O)NCc1ccccn1	-	-	-
O=C(O)c1ccccc1NS(=O)(=O)c1ccc(NN=Cc2ccccc2F)c([N+](=O)[O-])c1	-	17	-
Cc1ccc(S(=O)(=O)N[C@H]2CC[C@H](CCNC(=O)c3ccc4c(c3)OCO4)O[C@@H]2CO)cc1	-	-	-
O=C(Nc1cc(Cl)cc(Cl)c1)N[C@@H]1CC[C@@H](CCNS(=O)(=O)c2cccc(F)c2)O[C@H]1CO	-	-	?
COc1cc(CN(C)Cc2cccc3ccccc23)cc([N+](=O)[O-])c1O	-	-	42
CC(C)NC(=O)Nc1ccc2c(c1)C(=O)N([C@H](C)CO)C[C@@H](C)[C@@H](CN(C)CC1CCCCC1)OCCCC[C@H](C)O2	-	-	-
